SKKanGAS inh: inhibitors of SKKanGAS S. pyogenes growth in kanamycin (SK-promoter or general growth effect); BacTiter-Glo, 6 h; inhibition, % at 7.5 µM; actives 1.3% (n = 300,000); AID 1662;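 active = mean replicate score, as percent of positive control median, at least 50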;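 note: strain carries kanamycin resistance gene driven by streptokinase promoter and grows in 40 µg/ml kanamycin; loss of luminescence reflects streptokinase promoter inhibition or plain growth inhibition; 0% = median of DMSO wells and 100% = positive control at its reference dose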
T cruzi inh: blocks replication of Trypanosoma cruzi; T. cruzi beta-gal in NIH3T3, luminescence, 90 h; inhibition, % (concentration not given with the values); actives 1.4% (n = 300,000);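 active = mean inhibition across valid replicates above about 55%, limit read from the data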;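 note: signal also drops with host cell toxicity which is not excluded here; 0% = plate median of DMSO wells and 100% = zero luminescence signal; higher percent means less beta-gal luminescence so fewer parasites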
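System: Mouse NIH/3T3 fibroblasts infected with β-gal-expressing T. cruzi Tulahuen C4 | Quantity: NIH/3T3 cells, 5,000 per well | Reagent: 5000 reporter trypomastigotes per well | Dosing: Compound pinned at 50 nL/well, DMSO | Schedule: 3 h host attachment, then at least 90 h co-culture | Detection: GalScreen luminescence, 60 min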
CSC inhib: cancer stem cell inhibition | cancer stem cell-like cells viability, luminescence | inhibition, % at 7.5 µM | actives 1.1% (n = 300,000); in the data active = inhibition above about 75%; tested in HMLE shEcad cells
Beta apoptosis: blocks beta cell apoptosis | INS-1E cytokine-induced death, ATP luminescence, 48 h; percent of positive-control rescue, neutral wells zero | protection from apoptosis, % (test concentration not listed) | actives 0.8% (n = 300,000);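 active = Every replicate reaches about 75%, or at least half do and their mean reaches it too, limit read from the data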;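 note: 0% = cytokine-treated negative control wells and 100% = positive control rescue; higher means more ATP so stronger rescue from cytokine killing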
Mdm2-MdmX inh: inhibitors of human Mdm2/MdmX interaction; SaOS-2 split-luciferase Mdm2/MdmX complementation, luminescence; inhibition, % at 8 µM; actives 3% (n = 330,000);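 active = inhibition of at least 50% at 8 µM in the primary screen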
Calb FLC: affects C. albicans growth with fluconazole. C. albicans CaCi-2 (fluconazole-resistant clinical isolate) + fluconazole, Alamar Blue growth, 48 h. growth inhibition, % (concentration not given with the values). actives 0.57% (n = 300,000). AID 1979;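 active = growth inhibition above about 58% in most replicates, limit read from the data, passing the limit was not always enough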;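 note: all wells also contain fluconazole at 8 µg/ml as a sub-toxic cotreatment; 0% = median of DMSO wells and 100% = median of geldanamycin control wells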
Active calls of the source: *; ? = inconclusive; . = no result given. Compounds with a hit are over-represented: about 5.7% of the library has one in this group of screens.

SMILES	SKKanGAS inh	T cruzi inh	CSC inhib	Beta apoptosis	Mdm2-MdmX inh	Calb FLC
N#Cc1ccc(C(=O)NC2CCCCCCC2)cc1	-2	-15	-10	3	-36	-4
COC(=O)c1c(C)[nH]c(O)c1C=Nc1ccc(C(C)C)cc1	0	58*	23	5	30	0
C#CCN1C(=O)S/C(=C\c2ccc(-c3ccc(Cl)c(C(=O)O)c3)o2)C1=O	68*	-4	.	.	-22	4
O=C(CCc1c[nH]c2ccccc12)OCC(=O)N1CCN(S(=O)(=O)c2ccccc2)CC1	18	-7	-6	-2	6	-2
COc1ccccc1CNC(=O)Cn1c(=O)oc2cc(S(=O)(=O)N3CCCC3)ccc21	-2	-7	12	-6	2	-10
COc1ccc(C(=O)Cn2nnc(-c3ccccc3NC(=O)c3ccco3)n2)cc1	55*	21	35	-3	12	-26
CC1CC(C)CN(S(=O)(=O)c2ccc(C(=O)Nc3nnc(C4CC4)o3)cc2)C1 (configuration not stated)	68*	37	63	27	49	3
CN(C)S(=O)(=O)c1ccc(C(=O)OCC(=O)c2csc(N3CCCCC3)n2)cc1	.	.	-9	0	-15	.
CCOc1ccc(/C=C/C2=CC(C)(C)NC(=S)N2)cc1	8	26	.	1	17	110*
CCOC(CNC(=O)CN1C(=O)COc2ccc(S(=O)(=O)N3CC(C)CC(C)C3)cc21)OCC (configuration not stated)	-5	8	.	1	-14	-4
CCCSc1cc(N)cc([N+](=O)[O-])c1	-5	-4	.	-1	6	97*
CC(C)c1ccc(C2=C(O)c3ccccc3C(=O)C2=O)cc1	11	5	46	-6	-22	99*
CC1CCC(NC(=O)c2ccc(/C=C3\Oc4ccccc4N(C)C3=O)cc2)CC1 (configuration not stated)	8	38	.	.	.	-30
Cc1ccc(-c2nn(-c3ccccc3)cc2CNCc2ccccc2)cc1	16	62*	73	-2	36	3
Cc1nc(Nc2ccccc2)sc1C(=O)c1ccccc1	-10	14	.	.	-52	23
CCOC(=O)C1(CC2CCCCO2)CCN(S(=O)(=O)c2cccc(F)c2)CC1 (configuration not stated)	15	5	-3	-3	22	14
O=[N+]([O-])c1cc(Br)c(OCc2nnc(-c3ccccc3)o2)c(Br)c1	2	67*	13	-4	8	6
CCCCCCc1cc2cc(-c3nnc(-c4cc(OC)c(OC)c(OC)c4)o3)c(=O)oc2cc1O	36	14	77*	5	10	-8
Cc1nn(C)c(C)c1N1C(=O)c2cccc3c(N)ccc(c23)C1=O	.	.	-5	2	.	.
CC1C(=O)C(C)C(c2cccc(Br)c2)NC1c1cccc(Br)c1 (configuration not stated)	60*	6	15	1	4	2
Cc1cccc(N(C(=O)C(F)(F)F)C(C(=O)NC2CCCCC2)c2cccs2)c1 (configuration not stated)	-5	59*	.	.	24	-9
O=C(Nc1ccccc1)C1C2CCC3C(CCC21)C3(Cl)Cl (configuration not stated)	3	15	-2	-12	17	-7
CN1CCN(CC(O)COCCOc2ccc(Br)cc2)CC1 (configuration not stated)	-5	59*	27	-16	2	-2
O=C(CN(Cc1cccs1)C(=O)CSc1nnc(COc2ccccc2)o1)NC1CCCCC1	-11	27	13	0	9	.
O=C(NNC(=S)NC(=O)c1ccccc1Cl)c1cccc([N+](=O)[O-])c1	41	-3	0	3	-24	-11
SMILES	SKKanGAS inh	T cruzi inh	CSC inhib	Beta apoptosis	Mdm2-MdmX inh	Calb FLC
O=C(/C=C/c1cc[n+](CC(=O)c2ccc3cccc4c3c2CC4)cc1)c1ccc2cccc3c2c1CC3	30	63*	0	5	-3	6
CSCCC(NC(=O)COc1ccccc1)C(=O)N1CCN(c2ccccc2Cl)CC1 (configuration not stated)	0	30	25	7	0	0
CC(=O)c1c(N2CCOCC2)nc2ccc(Br)cc2c1-c1ccccc1	9	3	3	.	18	0
CCOc1nc2cnccc2n(CC(=O)Nc2ccc(C)c(C)c2)c1=O	-3	16	-1	-4	6	-23
O=C1/C(=C/c2cccnc2)CCC/C1=C\c1cccnc1	.	.	103*	100*	.	.
Nc1c(C(=O)Nc2ccccc2)c2nc3ccccc3nc2n1-c1ccc(O)cc1	37	59*	46	9	32	15
CCN1CC(CN(C)Cc2cn(-c3cccc(C)c3)nc2-c2cccc(F)c2)CC1=O (configuration not stated)	-8	12	-1	6	6	10
Cc1ccccc1N1CCN(S(=O)(=O)c2nnc(NC(=O)c3ccco3)s2)CC1	51*	-11	34	2	20	4
Cc1ccc(SCC(=O)NC(=O)c2ccc(S(=O)(=O)N(C)C)cc2)cc1C	2	-7	-10	-13	2	-9
CCNc1nc(NCC)nc(-n2nc(C)cc2C)n1	87*	-26	-8	16	34	-25
O=C(N/N=C/c1cc(Cl)cc(Cl)c1O)c1ccncc1	88*	?	9	51	34	2
Cc1nc(-c2ccccc2)sc1C(=O)/C=C/c1ccc(Cl)cc1	-10	-9	94*	2	35	-2
C=C[C@@H]1c2c(F)cccc2N(S(=O)(=O)c2ccc(C)cc2)[C@H](c2ccc(OC(C)=O)cc2)C1(C#N)C#N	.	.	112*	-1	37	.
O=C(O)c1ccc(N/N=C/c2ccc(-c3cccc(Cl)c3)o2)cc1	70*	-38	10	-8	-119	-9
Cc1ccccc1N(CC(=O)NCCc1ccccc1)C(=O)c1csnn1	3	5	.	-1	-21	6
CC(NC(=O)CCNC(=O)c1ccco1)c1ccccc1 (configuration not stated)	-5	-3	-14	-4	5	-2
CCn1nc(CC(C)C)cc1C(=O)N1CCCC(Nc2ccc(OC)cc2)C1 (configuration not stated)	0	11	-4	2	13	2
CCOc1ccc(NCc2ccccc2OCc2cccc(F)c2)cc1	10	55*	58	20	45	-29
O=C(NNc1ccc(O)cc1)c1ccc(Br)cc1	1	42	44	-6	-6	95*
CCOc1ccc(Cn2c(=O)sc3ccccc32)cc1OC	-8	0	8	2	12	-8
COc1cccc2sc3ccc(C#CC4(O)CCCCC4)cc3c(=O)c12	36	46	-25	-2	-107	-20
Fc1cccc2sc(Nc3nc4cc5c(cc4s3)OCO5)nc12	53*	20	63	17	-258	-2
CCOC(=O)[C@@H]1[C@H]2COc3ccccc3[C@@H]2N2C(=O)N(c3cccc(F)c3)C(=O)[C@]12C	4	-9	4	.	-10	4
CC1(C)Cc2c(cnn2-c2ccc(F)cc2)C(NC(=O)CCC(F)(F)F)C1 (configuration not stated)	12	-2	9	.	-1	-3
